High-throughput results deposited in PubChem by several laboratories.
rCAG binder = binds r(CAG) RNA repeats | r(CAG) RNA repeat, TO-PRO-1 dye displacement fluorescence | inhibition, % at 3 µM | 370,000 compounds, 1.3% hits | AID 651821;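 active means inhibition above the plate cutoff, the mean of all test compounds on that plate plus 3 SD, cut at about 35% in these data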;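 further: 0% = DMSO alone and 100% = 100 µM mitoxantrone as full dye displacement; higher means more dye released from RNA so lower well fluorescence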
UHRF1 MBD2 ctr = human UHRF1 methylated DNA binding inhibitors; Q96T88; UHRF1 binding to methylated oligo, TR-FRET; inhibition, % at 4.4 µM; 370,000 compounds, 0.75% hits; AID 687016; in the data active means inhibition above about 21%;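 further: UHRF1 SRA domain binding a hemimethylated CpG hairpin DNA probe; 0% = median of test compound wells and 100% = reference inhibitor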
Target sequence (Q96T88 whole entry, looked up, the tested form may be a part): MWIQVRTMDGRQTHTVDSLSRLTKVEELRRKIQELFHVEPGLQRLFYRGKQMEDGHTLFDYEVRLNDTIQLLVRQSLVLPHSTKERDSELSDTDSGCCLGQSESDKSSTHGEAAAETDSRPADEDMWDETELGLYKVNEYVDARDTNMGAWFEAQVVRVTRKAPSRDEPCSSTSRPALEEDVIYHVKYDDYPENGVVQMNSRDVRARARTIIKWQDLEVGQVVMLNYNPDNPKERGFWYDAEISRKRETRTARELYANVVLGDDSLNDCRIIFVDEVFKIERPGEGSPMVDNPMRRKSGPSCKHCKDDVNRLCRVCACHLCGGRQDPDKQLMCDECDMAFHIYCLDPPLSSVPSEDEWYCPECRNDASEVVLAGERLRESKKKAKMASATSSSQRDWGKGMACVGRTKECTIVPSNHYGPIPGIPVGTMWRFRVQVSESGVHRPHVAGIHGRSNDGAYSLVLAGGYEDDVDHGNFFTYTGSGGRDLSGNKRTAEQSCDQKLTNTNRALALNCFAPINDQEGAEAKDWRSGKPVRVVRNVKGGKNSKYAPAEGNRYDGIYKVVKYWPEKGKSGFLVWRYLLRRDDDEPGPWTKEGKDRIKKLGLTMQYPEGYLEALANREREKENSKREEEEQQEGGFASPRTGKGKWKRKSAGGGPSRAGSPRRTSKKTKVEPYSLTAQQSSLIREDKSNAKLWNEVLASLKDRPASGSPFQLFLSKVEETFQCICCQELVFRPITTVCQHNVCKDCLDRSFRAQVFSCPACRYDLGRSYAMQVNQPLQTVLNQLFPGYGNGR
CSN deneddyl inh = blocks human CSN-mediated cullin deneddylation | Q92905 | Purified CSN, SCF-Nedd8-OG deneddylation, fluorescence polarization | inhibition, % at 12.5 µM | 360,000 compounds, 0.38% hits | AID 651999;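 active means pattern-corrected inhibition above about 35%, with an unprinted fluorescence ratio check between 0.5 and 1.5, limit read from the data, passing the limit was not always enough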;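 further: 0% = enzyme with substrate and 100% = substrate without enzyme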
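test system = HEK293T-derived human Csn5 enzyme | amount = 0.24 nM Csn5 enzyme, final concentration | medium = Tris/NaCl/DTT buffer, pH 7.5 | schedule = 90 min reaction at room temperature | signal = FP | evaluation = inhibition of Csn5 cleavage, % | compound dosing = single dose of 12.5 µM compound with 0.25% DMSO | probe or stimulus = 10 nM SCFSkp2-Nedd8OG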
ATG4B inh = blocks human ATG4B protease cleavage of LC3 substrate. inhibition, % at 8.33 µM. 340,000 compounds, 0.51% hits. Q9Y4P1. ATG4B cleavage of LC3-PLA2, NBD-HPC fluorescence, 1 h; in the data active means inhibition above about 40%
LEDGF integ inh = blocks HIV-1 LEDGF/p75-dependent DNA integration | TR-FRET IN-LEDGF/p75 DNA integration, Eu/Cy5 | inhibition, % at 3.7 µM | 370,000 compounds, 0.64% hits;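 active means inhibition above the screen-wide mean plus 3 SD, cut at about 13% in these data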;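 further: signal is the Cy5 over europium emission ratio at 671 and 618 nm; 0% = plate median of compound wells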
MBD2 inh = inhibitors of human MBD2 binding to methylated oligonucleotide. Q9UBB5. TR-FRET. inhibition, % at 4.4 µM. 370,000 compounds, 0.31% hits. AID 686964; in the data active means inhibition above about 13%
rCAG bind conf = r(CAG) RNA repeat binding, confirmation; TO-PRO-1 dye displacement fluorescence; 4,300 compounds, 70% hits; inhibition, % at 3 µM; shares compounds with rCAG binder;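 active means inhibition above a per-plate cutoff, the mean inhibition of sample wells plus 3 SD, cut at about 35% in these data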;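 further: loss of TO-PRO-1 fluorescence as compound displaces dye from 1x1 AA loop RNA; 0% = DMSO only wells and 100% = 100 µM mitoxantrone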
DNA CAG counter = counter-screen for rCAG RNA binders: DNA CAG dye complex inhibitors | 4,300 compounds, 94% hits | d(CAG) DNA oligo TO-PRO-1 dye displacement, fluorescence | AID 652068 | inhibition, % at 3 µM | shares compounds with rCAG binder;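 active means inhibition above its plate's cutoff, the mean test-well inhibition plus 3 SD, cut at about 4.8% in these data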;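 further: 0% = DNA dye mix with DMSO and 100% = 100 µM mitoxantrone; hits displace the dye from DNA and so lower well fluorescence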
DNA CAG DR = disrupts DNA CAG TO-PRO-1 complex in dose response. DNA CAG/GTC duplex TO-PRO-1 dye displacement fluorescence. shares compounds with rCAG binder. AID 686960. 250 compounds, 20% hits. IC50, µM; in the data active means IC50 below about 10 µM
The depositor's hits bear a star; i = inactive; nt = no result given. An excerpt weighted towards active compounds, which were near 3.1% of everything screened.

SMILES | rCAG binder | UHRF1 MBD2 ctr | CSN deneddyl inh | ATG4B inh | LEDGF integ inh | MBD2 inh | rCAG bind conf | DNA CAG counter | others
CCOC(=O)CSc1nc2c(sc(=S)n2-c2ccc(OCC)cc2)c(=O)[nH]1 | 43* | 3 | -13 | 4 | 2 | -5 | 39* | 10*
CC(C)[C@H](N)C(=O)N1CCC[C@@H]1C(=O)N1CCC2CCN(S(=O)(=O)c3ccccc3)CC21 (stereo partly specified) | 2 | -8 | nt | nt | -1 | -3 | nt | nt
C/C(CC(=O)Nc1ccc(Cl)c(C(F)(F)F)c1)=N\NC(=O)c1ccccc1O | 53* | -1 | -3 | 15 | -2 | 1 | 9 | 4
O=C(CSc1nc2ccccc2s1)Nc1ccc(N2CCOCC2)c(Cl)c1 | -1 | 3 | -4 | 1 | -1 | 1 | nt | nt
COC(=O)c1c(NC(=O)/C=C/C(=O)O)sc(C)c1-c1ccc(C(C)C)cc1 | 52* | 0 | -2 | 16 | 1 | 2 | 51* | 16*
O=C(O)c1cc(N/N=C/C(Cl)=C/c2ccccc2)ccc1Cl | 57* | 0 | -4 | 3 | -1 | -3 | 45* | 18*
N#CCC[C@H]1CC[C@]2(CCCN(C(=O)c3ccno3)C2)O1 | 2 | 2 | nt | nt | 3 | 8 | nt | nt
CCc1ccc(S(=O)(=O)Nc2ccc(O)c3ccccc23)cc1 | 21 | -2 | 5 | -8 | 13 | -5 | nt | nt
COc1ccc(C2SCC(=O)N2c2ccc(OC)cc2)cc1 (stereo unspecified) | -4 | 0 | 2 | -6 | 0 | 2 | nt | nt
C#CCOCCOCCOCCNc1nc(N2CCN(C(=O)Cn3cc(CCCN=C(N)N)nn3)CC2)nc(N2CCN(C(=O)[C@H](Cc3ccc(O)cc3)n3cc(CCO)nn3)CC2)n1 | nt | 10 | nt | nt | 1 | 5 | nt | nt
[N-]=[N+]=NC(c1ccccc1)c1nc2ccccc2[nH]c1=O (stereo unspecified) | 44* | 0 | -6 | -2 | -2 | -4 | 4 | 3
COc1ccccc1/C=C1/SC(=O)N(CCC(=O)Nc2ccc(S(=O)(=O)Nc3nccs3)cc2)C1=O | 79* | -1 | 1 | -6 | 2 | -5 | 80* | 46*
CC(=O)c1cc(-c2ccccc2-c2ccccc2)c(=O)n2c1CCC2 | 1 | 0 | nt | nt | 6 | 1 | nt | nt
O=C1CC(c2ccc3c(c2)OCO3)N=C2N(Cc3ccc4c(c3)OCO4)C/C(=C/c3ccccc3)N12 (stereo unspecified) | nt | 1 | nt | nt | -1 | 1 | nt | nt
CC[C@@H]1C=C(C(=O)O)[C@H](c2ccc(OC)c(OC)c2)N1S(=O)(=O)c1ccc(C)cc1 | 6 | 1 | 3 | -1 | 1 | 5 | nt | nt
COc1cccc(C2C(C(=O)c3cc4ccccc4o3)=C(O)C(=O)N2c2cc(C)on2)c1 (stereo unspecified) | 48* | 1 | -3 | -1 | -2 | 1 | 52* | 18*
CCc1nnc(NS(=O)(=O)c2ccc(NCc3cc(Cl)ccc3O)cc2)s1 | 65* | 1 | 4 | 3 | -4 | 5 | 46* | 14*
COc1ccc(Cl)cc1-n1c(=S)sc2c(=O)[nH]c(SCC(=O)NCC3CCCO3)nc21 (stereo unspecified) | 41* | 2 | -3 | 17 | -1 | -2 | 31 | 6.6*
CCOC(=O)CC[C@@H]1CC[C@]2(CCCN(C(=O)c3ccc4ccccc4n3)C2)O1 | -1 | -2 | nt | nt | -2 | -6 | nt | nt
O=C(N1CCCCC1)N1CCN(S(=O)(=O)c2cccc([N+](=O)[O-])c2)CC1 | -2 | -1 | -1 | 3 | 0 | -5 | nt | nt
COc1ccccc1-n1c(SCC(=O)c2ccc(O)cc2O)nc2cc([N+](=O)[O-])ccc21 | 49* | 1 | -8 | 10 | 0 | 0 | 47* | 22*
Cc1ccc(S(=O)(=O)Nc2cc(C(=O)Nc3cc(C)cc(C)c3)ccc2Cl)cc1 | 36* | -3 | 1 | 2 | 0 | 4 | 42* | 9.8*
O=C(O)/C(=C\c1ccc(Cl)cc1)c1ccc(S(=O)(=O)N2CCCC2)s1 | 27 | -4 | 1 | -2 | 4 | -2 | nt | nt
Cc1ccc(S(=O)(=O)NC(=O)c2ccc(-c3ccc(C)c4ccccc34)o2)cc1 | 77* | 14 | 2 | 4 | 4 | 1 | 73* | 28* | DNA CAG DR=8.4*
CCOC(=O)c1c(NC(=O)/C=C/C(=O)O)sc(C)c1-c1ccc(C)c(C)c1 | 53* | -3 | -8 | 3 | 1 | 3 | 53* | 17*
SMILES | rCAG binder | UHRF1 MBD2 ctr | CSN deneddyl inh | ATG4B inh | LEDGF integ inh | MBD2 inh | rCAG bind conf | DNA CAG counter | others
O=C(Nc1ccc(S(=O)(=O)Nc2nccs2)cc1)c1cc(-c2ccccc2)nc2ccccc12 | 74* | 0 | -2 | 16 | 1 | 2 | 76* | 38*
Cc1ccc(NC(=S)NC(=O)/C=C/c2ccco2)c(O)c1 | 35* | 3 | 20 | 12 | 2 | -2 | 38* | 15*
C=CCN1C(=O)[C@@H](CC(=O)NCC23CC4CC(CC(C4)C2)C3)[C@]2(C(=O)OCC)CCCCC/C=C/12 | 8 | 1 | nt | nt | -2 | 1 | nt | nt
N#Cc1c(-c2c(Cl)cccc2Cl)noc1/C=C/Nc1ccc(C(=O)O)cc1 | 44* | -1 | -1 | 23 | 1 | 0 | 44* | 10*
COC(=O)c1cc2c(c3c4cc(OC)ccc4n(S(=O)(=O)c4ccc(OC)cc4)c13)C(=O)N(Cc1ccc(N(C)C)cc1)C2 | 12 | 0 | nt | nt | 0 | -3 | nt | nt
COc1ccc(CN2C(=O)CSCCC2(C)c2nnnn2-c2c(C)cccc2C)cc1 (stereo unspecified) | 3 | 0 | nt | nt | -2 | 4 | nt | nt
COc1ccc(-c2nnc(SCc3ccccc3F)o2)cc1 | -5 | -2 | -4 | 25 | -2 | -2 | nt | nt
S=c1[nH]nc(-c2cc(-c3ccccc3)n[nH]2)n1/N=C/c1cccc2ccccc12 | 79* | -2 | nt | nt | -1 | -4 | 78* | 40*
Nc1nc2c(c(=O)[nH]1)C(c1cccc3ccccc13)C1=C(N2)c2ccccc2C1=O (stereo unspecified) | 78* | -4 | -5 | -19 | 3 | -2 | 57* | 34*
CC(=O)NC(Cc1ccccc1)P(=O)(O)O (stereo unspecified) | 0 | 0 | nt | nt | 6 | 1 | nt | nt
O=C(O)c1ccc2c(c1)S(=O)(=O)c1cc(N3CCN(c4cnccn4)CC3)ccc1C2=O | 35* | -7 | 10 | nt | -2 | -12 | 46* | 14*
C[C@H]1C2CC(OC(=O)NCc3ccccc3)C(C2)[C@H]2CCCCN21 (stereo partly specified) | 4 | 1 | nt | nt | -8 | 2 | nt | nt
